Hits are enriched below; roughly 1.1% of the tested compounds scored in any of these assays.
FAS-TE inh: FAS thioesterase domain inhibitors, primary screen, biochemical, fluorescence intensity, uHTS; Fatty acid synthase (Homo sapiens), P49327; recombinant FAS-TE, OMFH fluorogenic substrate, fluorescence endpoint; inhibition, % at 15 µM; hit rate 0.67% among 360,000; AID 602261, 2012;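 active means compounds whose normalised, plate-corrected inhibition of enzyme fluorescence in the single-dose primary screen is 50% or more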
Arrestin-AP2 inh: inhibitors of beta-arrestin/AP2 binding, primary screen, biochemical, GPCR trafficking, flow cytometry. FITC-arrestin peptide / GST-AP2 beads; AP2 beta2 appendage carries R879A mutation. hit rate 0.31% among 340,000. beta-arrestin 1 C-terminal peptide binding to AP2 beta2-adaptin appendage (human). inhibition, % at 10 µM. AID 504490, 2011;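 active means inhibition above a set limit, near 3 SD of compounds lacking own fluorescence, cut at about 54% in these data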
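System: GST-AP2 R879A bound to glutathione beads, E. coli-expressed. Also added: 50 nM FITC-arrestin peptide. Schedule: compound with beads 12 min RT, then probe 1 h RT. Signal: bead flow cytometry, FITC channel. Read-out basis: percent response.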
SENP1 inh: human SENP1 catalytic domain inhibitors, primary screen, biochemical, FRET, uHTS | Sentrin-specific protease 1 (Homo sapiens), Q9P0U3 | recombinant SENP1 catalytic domain, CyPet-SUMO1-YPet FRET cleavage | inhibition, % at 10 µM | hit rate 0.21% among 360,000;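 active means inhibition at least 30% at 10 µM, raw YFP signal under a set limit, fluorescence ratio 0.5 to 1.5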
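Material: hSENP1 catalytic domain, recombinant; medium: Tris pH 8 with BME, BSA, NP40 and catalase; compound: single concentration of 10 µM compound, 0.5% DMSO final; technique: FRET read of cyan and yellow fluorescence; timing: 50 min enzyme reaction, room temperature, light-protected; reagent: SFCypet-SUMO1-SFYpet substrate at 25 nM; control set: no-enzyme low, enzyme-DMSO high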
GASC-1 inh: inhibitors of GASC-1 histone demethylase, primary screen, biochemical, fluorescence, DELFIA europium | Lysine-specific demethylase 4C (Homo sapiens), Q9H3R0 | GST-JMJD2C(1-420) H3K9me3 demethylation | inhibition, % at 2.35 µM | hit rate 0.069% among 330,000 | AID 2099, 2009;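 active means more than half of a compound's replicate wells show inhibition beyond 50%, single wells judged on their own value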;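 further: signal counts dimethyl H3K9 product captured on neutravidin plate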
Arr-AP2 CP1: inhibitors of arrestin peptide binding to AP2, confirmation, biochemical, cherry pick 1, flow cytometry beads; shares compounds with Arrestin-AP2 inh; GST-AP2 beads, FITC arrestin peptide binding; GST-fused beta2-adaptin appendage, R879A mutant; inhibition, % at 10 µM; hit rate 2% among 1,300;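 active means inhibition above a set limit, roughly 3 SD of non-fluorescent compound noise, cut at about 38% in these data; inactive means inhibition at or below that limit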;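 further: loss of bead fluorescence from 50 nM FITC arrestin peptide bound to appendage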
Target sequence (P63010 whole entry, looked up, the tested form may be a part, one chain of several): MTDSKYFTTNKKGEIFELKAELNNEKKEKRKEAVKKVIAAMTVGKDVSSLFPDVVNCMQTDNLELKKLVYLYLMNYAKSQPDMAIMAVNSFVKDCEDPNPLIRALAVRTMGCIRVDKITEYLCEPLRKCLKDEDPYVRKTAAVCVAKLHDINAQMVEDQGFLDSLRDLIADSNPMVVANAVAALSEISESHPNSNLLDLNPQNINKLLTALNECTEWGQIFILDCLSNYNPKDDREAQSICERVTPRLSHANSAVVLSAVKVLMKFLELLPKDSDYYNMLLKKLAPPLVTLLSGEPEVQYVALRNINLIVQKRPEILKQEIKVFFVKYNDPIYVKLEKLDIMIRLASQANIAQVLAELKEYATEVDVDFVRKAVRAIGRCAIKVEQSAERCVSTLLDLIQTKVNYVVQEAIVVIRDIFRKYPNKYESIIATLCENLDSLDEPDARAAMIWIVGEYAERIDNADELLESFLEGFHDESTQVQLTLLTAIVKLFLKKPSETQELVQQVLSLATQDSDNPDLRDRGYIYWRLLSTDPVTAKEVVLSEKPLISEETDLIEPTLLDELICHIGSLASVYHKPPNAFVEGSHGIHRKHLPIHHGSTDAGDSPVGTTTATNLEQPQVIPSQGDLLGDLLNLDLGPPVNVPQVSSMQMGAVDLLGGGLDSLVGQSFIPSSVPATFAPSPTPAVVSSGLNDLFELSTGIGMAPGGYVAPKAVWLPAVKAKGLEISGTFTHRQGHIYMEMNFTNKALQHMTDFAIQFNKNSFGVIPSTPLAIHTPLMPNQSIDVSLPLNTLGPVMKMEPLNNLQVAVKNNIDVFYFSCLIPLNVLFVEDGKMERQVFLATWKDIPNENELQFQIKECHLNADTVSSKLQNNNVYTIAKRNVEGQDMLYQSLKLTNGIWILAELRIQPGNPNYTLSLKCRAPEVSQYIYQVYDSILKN
GST GSH counter: GST-fluorescein capture on glutathione beads, confirmation, artefact control for arrestin-AP2 inhibitor project, biochemical, cherry pick 1, flow cytometry. shares compounds with Arrestin-AP2 inh. GST-fluorescein binding to GSH beads, fluorescence, counter-screen. inhibition, % at 10 µM. hit rate 2% among 1,300;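 active means inhibition above 50%, about 3 SD of the inhibition seen with non-fluorescent compounds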;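 further: fluorescein maleimide labelled GST captured on 4 micron glutathione beads; higher means more loss of bead fluorescence from quenching or blocked binding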
Each line names hits and unclear results; the compound was inactive in the other large screens (follow-up assays come after a bar, where shown).

CCn1c(=O)n(CC)c2cc(N3CCCC3)c(NC(=O)c3ccc(C)c([N+](=O)[O-])c3)cc21	Arrestin-AP2 inh 70 | Arr-AP2 CP1 inactive | GST GSH counter inactive
CN(C)c1ccc(/C=N/NC(=O)C(O)(c2ccccc2)c2ccccc2)o1	Arrestin-AP2 inh 61.1 | Arr-AP2 CP1 inactive | GST GSH counter inactive
NC(=O)c1ccc(NC(=O)CC23CC4CC(CC(Br)(C4)C2)C3)cc1	none
Cc1ccc(F)cc1NC(=O)N1CCNC(=O)C1CC(=O)Nc1cc(Cl)ccc1Cl (stereo not given)	none
Clc1ccccc1C=NNc1ccccn1	none (no result: GASC-1 inh)
COc1ccc(CN2CCN(C(=O)c3ccc(S(=O)(=O)NCc4ccco4)cc3)CC2)cc1F	none (no result: GASC-1 inh) | Arr-AP2 CP1 inactive | GST GSH counter inactive
COc1cc(S(=O)(=O)NCc2ccccn2)c(OC)cc1Cl	none
COC(=O)c1ccnc(/C=N/O)c1	none
CCn1c(=O)n(CC)c2cc(N3CCCC3)c(NC(=O)c3ccc(OC)c(Br)c3)cc21	none | Arr-AP2 CP1 inactive | GST GSH counter inactive
CCCN1C2CCCC1CC(NC(=O)c1ccccc1)C2 (stereo not given)	none
CSc1ccc(C(=O)C2CCCN(C(=O)c3cc4cc(F)ccc4[nH]3)C2)cc1 (stereo not given)	none
Cc1ccc(C2(c3noc(CN(C)CCO)n3)CCCC2)cc1	none
O=C(N=c1ccn(-c2nc3ccccc3nc2NS(=O)(=O)c2ccccc2)cc1)c1cccs1	Arrestin-AP2 inh 58 | Arr-AP2 CP1 inactive | GST GSH counter 60
O=C(Nc1ccc2c(c1)OCCO2)c1ccc(Cl)cc1Cl	none
O=C(COc1ccccc1Br)NC(=O)NC1CCCC1	Arrestin-AP2 inh 56 (no result: GASC-1 inh) | Arr-AP2 CP1 inactive | GST GSH counter inactive
O=C(O)c1ccccc1NS(=O)(=O)c1ccc(NNC(=S)Nc2ccc(OC(F)F)cc2)c([N+](=O)[O-])c1	Arrestin-AP2 inh 62 | Arr-AP2 CP1 inactive | GST GSH counter inactive
CC(C)C(=O)Nc1ccc(-c2nc3ccccc3c(=O)o2)cc1	none
COc1ccc(C(=O)Nc2ccc(N3CCCC3)cc2)cc1OC	none
Cc1noc(C)c1CSCC(=O)Oc1ccc(N(C)S(=O)(=O)c2ccccc2)cc1	none
O=C(Nc1ccc(Cl)cc1[N+](=O)[O-])c1ccc2c(c1)OCCO2	Arrestin-AP2 inh 63.2 | Arr-AP2 CP1 inactive | GST GSH counter inactive
Brc1ccc2c(c1)C(c1ccc(N3CCOCC3)cc1)=NNC(c1cccs1)=N2	none
Cc1c(N(C(=O)c2cnccn2)C2(C(=O)NC3CCCC3)CCCCC2)c(=O)n(-c2ccccc2)n1C	Arrestin-AP2 inh 55.8 | Arr-AP2 CP1 inactive | GST GSH counter inactive
CC(C)COc1ccc(C(=O)NC(=S)Nc2ccc(CN3CCOCC3)cc2)cc1	Arrestin-AP2 inh 103 | Arr-AP2 CP1 inactive | GST GSH counter inactive
CCOC(=O)C1=C(COC(=O)Cc2ccccc2)NC(=O)NC1C (stereo not given)	none | Arr-AP2 CP1 inactive | GST GSH counter inactive
CCN(CC)C(=O)c1ccc2nc([C@@H]3O[C@H](CO)[C@H](O)[C@H](O)[C@H]3O)[nH]c2c1	none (no result: Arrestin-AP2 inh, GASC-1 inh)
Cc1cc(NC(=O)CC#N)n(-c2nc3ccccc3[nH]2)n1	none
Cn1c(=O)n(C)c2cc(N3CCOCC3)c(NC(=O)c3ccc(F)cc3)cc21	none | Arr-AP2 CP1 inactive | GST GSH counter inactive
Cn1c(=O)[nH]c(=O)c2c1nc(N1CCCCCC1)n2Cc1cccc2ccccc12	Arrestin-AP2 inh 100 | Arr-AP2 CP1 inactive | GST GSH counter inactive
O=C(NCCOc1ccccc1)c1ccccc1[N+](=O)[O-]	none
Cc1ccccc1OCCOC(=O)c1ccc(S(=O)(=O)N2CCCC2)cc1	none (no result: GASC-1 inh)
COc1ccc2cc3cc(C(=O)N4CCN(C5CCCCC5)CC4)oc3nc2c1	none
Cc1cc(NC(=O)c2sccc2C)n(-c2nc3ccccc3[nH]2)n1	none | Arr-AP2 CP1 inactive | GST GSH counter inactive
COc1ccc(CNC(=O)[C@H](C)NC(=O)C2CC(=O)N(c3ccc4c(c3)OCO4)C2)cc1 (stereo not given in full)	Arrestin-AP2 inh 55 | Arr-AP2 CP1 inactive | GST GSH counter inactive
CCNc1nc(NCC)n2c(SCC(=O)Nc3cccc(Cl)c3)nnc2n1	Arrestin-AP2 inh 59.1 | Arr-AP2 CP1 inactive | GST GSH counter inactive
CCOC(=O)C1=C(COC(=O)/C=C/c2ccc(OC)c(OC)c2)NC(=O)NC1C (stereo not given)	none
O=C(COc1ccccc1Cl)N(Cc1cccs1)C1CCS(=O)(=O)C1 (stereo not given)	Arrestin-AP2 inh 58 | Arr-AP2 CP1 inactive | GST GSH counter inactive
Cc1nc2ccc(F)cc2cc1C(=O)NCC1CCCO1 (stereo not given)	Arrestin-AP2 inh 105 | Arr-AP2 CP1 inactive | GST GSH counter inactive
Cc1ccc2[nH]c(=O)c(CN(CCCN3CCOCC3)C(=O)NC3CCCCC3)cc2c1	none | Arr-AP2 CP1 inactive | GST GSH counter inactive
Cc1cc(-c2ccc(C(C)C)c(S(=O)(=O)N3CCC(C)CC3)c2)on1	Arrestin-AP2 inh 57.6 | Arr-AP2 CP1 inactive | GST GSH counter inactive
Nc1ccc(Nc2ccccc2)c(Cl)c1	Arrestin-AP2 inh 70.5 | Arr-AP2 CP1 inactive | GST GSH counter inactive
Cc1ccc(C(=O)Nc2ccccc2N2CCCCC2)cc1	none
CN(C)c1ccc(C=c2c3ccccc3n3c2c2ccccc2[n+]3C)cc1	none (no result: GASC-1 inh)
CS(=O)(=O)c1ccc2nc(NC(=O)C3=NN(c4ccccc4)C(=O)CC3)sc2c1	none
CCOc1ccccc1NC(=O)c1ccc(S(=O)(=O)N2CCCCC2)cc1	none
NC(=O)C[n+]1cccc(C(=O)Nc2ccccc2)c1	Arrestin-AP2 inh 66 | Arr-AP2 CP1 inactive | GST GSH counter inactive
O=C(c1ccco1)N1CCN(S(=O)(=O)c2ccc3c(c2)OCCO3)CC1	Arrestin-AP2 inh 96 | Arr-AP2 CP1 inactive | GST GSH counter inactive
CCN(CC)c1ccc(Nc2nc(N3CCOCC3)c3ccccc3n2)cc1	Arrestin-AP2 inh 59 | Arr-AP2 CP1 inactive | GST GSH counter inactive
Cc1ccc(C(=O)Nc2cc3c(cc2N2CCCCC2)n(C)c(=O)n3C)cc1	none | Arr-AP2 CP1 inactive | GST GSH counter inactive
